Test results: ChEMBL document CHEMBL3232774, “Symmetric bis-chalcones as a new type of breast cancer resistance protein inhibitors with a mechanism different from that of chromones” (J Med Chem, 2014); call rule not given here

Key:
[1] = biological target: T1, ABCG2 (Homo sapiens, UniProt Q9UNQ0); experiment: Inhibition of ABCG2 (unknown origin) transfected in HEK293 cells assessed as inhibition of mitoxantrone efflux at 5 uM after 30 mins by flow cytometry relative to control; assay type: cell-based; conditions: HEK293 cells transfected with ABCG2, probe mitoxantrone
T1 sequence (Q9UNQ0 whole entry): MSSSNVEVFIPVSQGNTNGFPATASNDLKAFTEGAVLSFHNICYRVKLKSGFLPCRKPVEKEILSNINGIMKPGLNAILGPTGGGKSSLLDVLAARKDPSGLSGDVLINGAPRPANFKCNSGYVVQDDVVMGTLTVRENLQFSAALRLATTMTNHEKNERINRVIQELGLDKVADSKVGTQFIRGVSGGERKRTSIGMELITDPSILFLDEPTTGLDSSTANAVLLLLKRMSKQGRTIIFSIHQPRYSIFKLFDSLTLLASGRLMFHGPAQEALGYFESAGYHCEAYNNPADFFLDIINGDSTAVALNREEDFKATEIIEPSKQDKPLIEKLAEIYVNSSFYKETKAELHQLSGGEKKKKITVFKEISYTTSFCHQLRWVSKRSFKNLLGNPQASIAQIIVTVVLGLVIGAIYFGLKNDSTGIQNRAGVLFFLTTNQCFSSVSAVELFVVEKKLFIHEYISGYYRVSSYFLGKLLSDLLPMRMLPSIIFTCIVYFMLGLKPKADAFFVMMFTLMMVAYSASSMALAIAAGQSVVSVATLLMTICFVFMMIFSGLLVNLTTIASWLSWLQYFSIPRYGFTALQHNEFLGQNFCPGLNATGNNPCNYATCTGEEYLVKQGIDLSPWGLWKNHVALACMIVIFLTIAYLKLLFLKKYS
Method in brief: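 HEK293-ABCG2 cells (1.5 × 10⁵/well, grown 48 h) exposed to 5 μM mitoxantrone for 30 min at 37 °C with compound (increasing concentrations up to 10 μM); washed, trypsinized, FL4 flow cytometry, ≥10 000 events.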

[2] = biological target: T2, Broad substrate specificity ATP-binding cassette transporter ABCG2 (Homo sapiens, UniProt Q9UNQ0); experiment: Inhibition of ABCG2 (unknown origin) transfected in HEK293 cells assessed as inhibition of mitoxantrone efflux after 30 mins by flow cytometry relative to control; assay type: cell-based
T2 sequence (Q9UNQ0 whole entry): T1 sequence (Q9UNQ0 whole entry)

[3] = system: HEK293; experiment: Cytotoxicity against HEK293 cells after 72 hrs by MTT assay; assay type: cell-based; conditions: Homo sapiens, HEK293, 72 h
Method in brief: (§1)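 HEK293-ABCG2 and vector-control HEK293-pcDNA3.1 cells were seeded at 1 × 10⁴/well and grown 24 h, then exposed 72 h to mitoxantrone (0–25 nM). ABCG2 cells were also given bis-chalcone at 0.1 or 0.5 μM. MTT was added for 4 h, formazan dissolved in DMSO/ethanol (1:1) and read at 570 nm. IC50 = mitoxantrone concentration giving 50% survival.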

[4] = system: HEK293; experiment: Cytotoxicity against HEK293 cells overexpressing ABCG2 after 72 hrs by MTT assay; assay type: ADME, cell-based; conditions: Homo sapiens, HEK293, 72 h; method in brief: as §1
[5] = biological target: T2, Broad substrate specificity ATP-binding cassette transporter ABCG2; experiment: Inhibition of human ABCG2 transfected in Sf9 insect cells assessed as inhibition of basal ATPase activity in absence of substrate drug after 30 mins by colorimetry; conditions: sf9, 0.5 h
Method in brief: (§2)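 Cholesterol-loaded membranes from Sf9 cells overexpressing human ABCG2 (0.5 mg/mL; 10 μg/sample) in 50 mM Tris-HCl, 50 mM NaCl, pH 8.0, with or without 0.33 mM orthovanadate, no transport substrate; started with 3.9 mM ATP-Mg, 30 min at 37 °C; stopped with SDS; phosphate released read with molybdate/ascorbic acid at 880 nm; vanadate-sensitive basal activity taken as 100%.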

[6] = biological target: T3, ABCG2 ATPase (Homo sapiens, UniProt Q9UNQ0); experiment: (§3) Inhibition of human ABCG2 ATPase activity transfected in Sf9 insect cells using quercetin as substrate after 30 mins by colorimetry relative to control; conditions: human, Sf9 insect cells transfected with human ABCG2, probe quercetin; read-out: Imax
T3 sequence (Q9UNQ0 whole entry): T1 sequence (Q9UNQ0 whole entry)
Method in brief: (§4)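 Vanadate-sensitive ATPase of cholesterol-loaded human ABCG2 Sf9 membranes (0.5 mg/mL; 10 μg/sample), 50 mM Tris-HCl/50 mM NaCl pH 8.0, with 2 μM quercetin. ATP-Mg 3.9 mM, 30 min, 37 °C. Phosphate measured colorimetrically at 880 nm. Coupled activity = total minus basal, taken as 100%. IC50 is the concentration giving 50% inhibition.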

[7] = biological target: T2, Broad substrate specificity ATP-binding cassette transporter ABCG2; experiment: as §3; method in brief: as §4
[8] = biological target: T3, ABCG2 ATPase; experiment: Activation of human ABCG2 transfected in Sf9 insect cells assessed as stimulation of basal ATPase activity in absence of substrate drug after 30 mins by colorimetry; conditions: Sf9 insect cells transfected with human ABCG2, read-out: FC; method in brief: as §2
[9] = biological target: ATP-dependent translocase ABCB1 (Homo sapiens, UniProt P08183); experiment: Inhibition of ABCB1 (unknown origin) transfected in mouse NIH/3T3 cells assessed as inhibition of mitoxantrone efflux up to 10 uM after 30 mins by flow cytometry relative to control; assay type: cell-based; conditions: nih/3t3, 0.5 h
Method in brief: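 NIH-3T3-ABCB1 cells (1.5 × 10⁵/well, 48 h, kept in 60 ng/mL colchicine) were given 5 μM mitoxantrone for 30 min at 37 °C with bis-chalcone at 1 or 10 μM. Fluorescence was read by FL4 flow cytometry, ≥10 000 events. Inhibition was expressed relative to parental NIH-3T3 cells, whose maximal accumulation was taken as complete inhibition.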

[10] = system: HEK293; experiment: Cytotoxicity against HEK293 cells overexpressing ABCG2 at 0.5 uM after 72 hrs by MTT assay; assay type: ADME, cell-based; conditions: human, hek293, 72 h; method in brief: as §1
[11] = system: ATP-binding cassette sub-family G member 2 (Homo sapiens); experiment: Inhibition of ABCG2-mediated mitoxantrone efflux in mitoxantrone-selected human PANC1 cells overexpressing ABCG2; conditions: PANC-1
[12] = biological target: T2, Broad substrate specificity ATP-binding cassette transporter ABCG2; experiment: Inhibition of ABCG2 (unknown origin)-mediated mitoxantrone efflux transfected in HEK293 cells assessed as potentiation of mitoxantrone-induced cytotoxicity at 0.5 uM after 72 hrs by MTT assay; assay type: cell-based; conditions: hek293, 72 h; method in brief: as §1
[13] = biological target: Multidrug resistance-associated protein 1 (Homo sapiens, UniProt P33527); experiment: Inhibition of ABCC1 (unknown origin) transfected in HEK293 cells assessed as inhibition of calcein-AM efflux up to 10 uM after 30 mins by flow cytometry relative to control; assay type: cell-based; conditions: hek293, 0.5 h
Method in brief: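 HEK293-ABCC1 cells (2 × 10⁵/well, kept in 200 μg/mL hygromycin B) were exposed to 0.2 μM calcein-AM for 30 min at 37 °C with bis-chalcone at 1 or 10 μM. Calcein was read by FL1 flow cytometry, ≥10 000 events. Inhibition was expressed relative to HEK293/pcDNA5 cells, whose maximal accumulation equals complete inhibition.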

[14] = biological target: T2, Broad substrate specificity ATP-binding cassette transporter ABCG2; experiment: Inhibition of ABCG2 (unknown origin) transfected in HEK293 cells assessed as inhibition of mitoxantrone efflux at 5 uM after 30 mins in presence of 0.1 uM (2E,2'E)-1,1'-(1,4-Phenylene)bis(3-(2,6-dimethoxyphenyl)-prop-2-en-1-one) by flow cytometry; assay type: cell-based

ATP-dependent translocase ABCB1, sequence (P08183 whole entry): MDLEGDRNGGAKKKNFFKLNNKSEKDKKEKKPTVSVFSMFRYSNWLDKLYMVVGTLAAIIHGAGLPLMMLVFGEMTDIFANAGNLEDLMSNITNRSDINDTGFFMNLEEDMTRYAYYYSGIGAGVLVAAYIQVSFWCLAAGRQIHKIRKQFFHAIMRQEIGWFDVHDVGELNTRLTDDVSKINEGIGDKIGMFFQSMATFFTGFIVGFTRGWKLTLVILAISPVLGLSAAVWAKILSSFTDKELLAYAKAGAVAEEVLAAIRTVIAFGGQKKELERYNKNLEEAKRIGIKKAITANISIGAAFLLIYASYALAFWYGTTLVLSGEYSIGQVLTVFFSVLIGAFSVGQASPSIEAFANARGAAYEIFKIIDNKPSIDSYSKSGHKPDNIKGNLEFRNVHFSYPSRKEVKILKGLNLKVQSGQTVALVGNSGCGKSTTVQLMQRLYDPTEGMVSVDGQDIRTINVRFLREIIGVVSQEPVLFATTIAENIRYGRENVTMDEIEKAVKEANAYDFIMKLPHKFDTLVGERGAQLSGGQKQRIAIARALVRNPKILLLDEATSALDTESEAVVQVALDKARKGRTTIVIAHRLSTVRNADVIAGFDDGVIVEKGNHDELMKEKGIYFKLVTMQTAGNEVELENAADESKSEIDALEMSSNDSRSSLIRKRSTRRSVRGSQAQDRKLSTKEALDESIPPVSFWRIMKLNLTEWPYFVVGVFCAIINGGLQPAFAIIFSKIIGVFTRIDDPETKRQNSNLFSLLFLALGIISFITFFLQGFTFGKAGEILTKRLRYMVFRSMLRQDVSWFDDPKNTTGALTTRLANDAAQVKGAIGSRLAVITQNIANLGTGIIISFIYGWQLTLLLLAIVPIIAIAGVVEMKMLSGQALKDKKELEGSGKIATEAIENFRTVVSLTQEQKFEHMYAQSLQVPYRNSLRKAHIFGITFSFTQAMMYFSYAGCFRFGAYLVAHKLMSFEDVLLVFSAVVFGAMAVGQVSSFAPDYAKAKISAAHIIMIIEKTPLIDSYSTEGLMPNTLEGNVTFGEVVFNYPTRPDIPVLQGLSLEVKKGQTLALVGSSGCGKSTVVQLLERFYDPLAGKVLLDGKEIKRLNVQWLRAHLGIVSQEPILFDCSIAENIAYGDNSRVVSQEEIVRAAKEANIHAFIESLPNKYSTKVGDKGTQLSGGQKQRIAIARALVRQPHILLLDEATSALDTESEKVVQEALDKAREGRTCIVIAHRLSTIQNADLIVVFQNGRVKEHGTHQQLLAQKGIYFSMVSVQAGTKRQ
Multidrug resistance-associated protein 1, sequence (P33527 whole entry): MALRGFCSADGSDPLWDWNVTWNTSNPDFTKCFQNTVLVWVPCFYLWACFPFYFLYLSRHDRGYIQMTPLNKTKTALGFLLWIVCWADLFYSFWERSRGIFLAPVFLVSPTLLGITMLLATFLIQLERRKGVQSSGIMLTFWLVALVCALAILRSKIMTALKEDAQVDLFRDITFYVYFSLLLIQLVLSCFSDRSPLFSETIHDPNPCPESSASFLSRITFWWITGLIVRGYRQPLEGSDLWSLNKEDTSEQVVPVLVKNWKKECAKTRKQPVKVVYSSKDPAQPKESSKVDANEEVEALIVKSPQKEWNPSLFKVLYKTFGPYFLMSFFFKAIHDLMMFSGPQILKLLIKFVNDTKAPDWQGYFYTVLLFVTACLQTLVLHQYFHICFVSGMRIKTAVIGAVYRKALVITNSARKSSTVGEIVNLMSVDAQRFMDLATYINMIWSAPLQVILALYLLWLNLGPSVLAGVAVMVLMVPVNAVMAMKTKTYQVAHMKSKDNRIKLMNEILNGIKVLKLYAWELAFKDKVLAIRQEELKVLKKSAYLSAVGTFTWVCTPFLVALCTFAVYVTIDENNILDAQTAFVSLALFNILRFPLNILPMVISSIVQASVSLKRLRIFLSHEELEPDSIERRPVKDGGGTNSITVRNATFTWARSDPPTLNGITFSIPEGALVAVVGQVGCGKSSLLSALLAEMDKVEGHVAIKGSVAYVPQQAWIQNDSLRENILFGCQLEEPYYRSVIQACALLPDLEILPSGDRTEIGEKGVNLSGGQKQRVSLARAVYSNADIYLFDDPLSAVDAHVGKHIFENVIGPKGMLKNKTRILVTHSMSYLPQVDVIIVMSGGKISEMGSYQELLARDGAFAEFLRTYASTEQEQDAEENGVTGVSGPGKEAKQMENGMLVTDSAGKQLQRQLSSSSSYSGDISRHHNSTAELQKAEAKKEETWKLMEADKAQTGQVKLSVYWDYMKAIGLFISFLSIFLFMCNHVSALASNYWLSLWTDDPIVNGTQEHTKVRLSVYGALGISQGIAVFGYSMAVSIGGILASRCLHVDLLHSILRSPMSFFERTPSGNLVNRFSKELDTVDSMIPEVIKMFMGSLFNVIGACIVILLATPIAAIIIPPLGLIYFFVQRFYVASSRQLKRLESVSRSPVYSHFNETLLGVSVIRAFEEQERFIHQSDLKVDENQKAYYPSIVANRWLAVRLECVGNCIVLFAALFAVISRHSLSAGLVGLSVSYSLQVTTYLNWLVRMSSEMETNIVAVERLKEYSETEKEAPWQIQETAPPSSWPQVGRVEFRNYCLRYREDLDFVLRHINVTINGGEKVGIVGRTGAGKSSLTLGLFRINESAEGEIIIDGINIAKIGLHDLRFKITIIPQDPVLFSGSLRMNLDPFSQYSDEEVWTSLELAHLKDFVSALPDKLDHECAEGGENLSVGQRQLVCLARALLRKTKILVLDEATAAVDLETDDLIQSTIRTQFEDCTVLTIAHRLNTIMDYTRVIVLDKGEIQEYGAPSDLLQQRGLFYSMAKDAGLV

Compound	inhibition at 0.5 h, 5 µM [1]	EC50 [2]	also measured
O=C(/C=C/c1ccc(/C=C/C(=O)c2ccc3c(c2)OCO3)cc1)c1ccc2c(c1)OCO2	19%		
COc1ccc(/C=C/C(=O)c2ccc(C(=O)/C=C/c3ccc(OC)c(OC)c3)cc2)cc1OC	63%	2100 nM	
COc1cc(C(=O)/C=C/c2ccc(/C=C/C(=O)c3ccc(O)c(OC)c3)cc2)ccc1O	28%		
O=C(/C=C/c1cccc2ccccc12)c1ccc(C(=O)/C=C/c2cccc3ccccc23)cc1	13%		
COc1cc(OC)c(OC)cc1/C=C/C(=O)c1ccc(C(=O)/C=C/c2cc(OC)c(OC)cc2OC)cc1	96%	300 nM	
COc1ccc(C(=O)/C=C/c2ccc(/C=C/C(=O)c3ccc(OC)cc3OC)cc2)c(OC)c1	86%	900 nM	
COc1ccc(/C=C/C(=O)c2ccc(C(=O)/C=C/c3ccc(OC)c(OC)c3OC)cc2)c(OC)c1OC	86%	1400 nM	
COc1ccc(/C=C/C(=O)c2ccc(C(=O)/C=C/c3ccc(OC)cc3)cc2)cc1	18%		
O=C(/C=C/c1ccc2c(c1)OCO2)c1ccc(C(=O)/C=C/c2ccc3c(c2)OCO3)cc1	11%		
O=C1c2c(O)ccc(O)c2C(=O)c2c(NCCNCCO)ccc(NCCNCCO)c21 [MITOXANTRONE]			IC50 [3]: 10 nM; IC50 [4]: 26.6 nM
COc1cc(OC)c(C(=O)/C=C/c2ccc(/C=C/C(=O)c3c(OC)cc(OC)cc3OC)cc2)c(OC)c1	66%	1800 nM	
COc1cc(OC)c(/C=C/C(=O)c2ccc(C(=O)/C=C/c3c(OC)cc(OC)cc3OC)cc2)c(OC)c1	92%	400 nM	
COc1ccc(C(=O)/C=C/c2ccc(/C=C/C(=O)c3ccc(OC)c(OC)c3)cc2)cc1OC	97%	800 nM	
CN(C)c1ccc(/C=C/C(=O)c2ccc(C(=O)/C=C/c3ccc(N(C)C)c4ccccc34)cc2)c2ccccc12	17%		
COc1cc(OC)cc(C(=O)/C=C/c2ccc(/C=C/C(=O)c3cc(OC)cc(OC)c3)cc2)c1	78%	500 nM	inhibition (INH) [5]: Not Active; Emax at 0.5 h [6]: 72%; IC50 [7]: 270 nM; fold induction at 0.5 h [8]: 1.8; inhibition (INH) [9]: Not Active; Activity [10]: Non-toxic; EC50 [11]: 210 nM; inhibition (INH) [12]: Active; inhibition (INH) [13]: Not Active
O=C(O)c1ccc(C(=O)/C=C/c2ccc(/C=C/C(=O)c3ccc(C(=O)O)cc3)cc2)cc1	0%		
COc1ccc(OC)c(C(=O)/C=C/c2ccc(/C=C/C(=O)c3cc(OC)ccc3OC)cc2)c1	74%	1300 nM	

Compound	inhibition at 0.5 h, 5 µM [1]	EC50 [2]	also measured
COc1cc(C(=O)/C=C/c2ccc(/C=C/C(=O)c3cc(OC)c(OC)c(OC)c3)cc2)cc(OC)c1OC	73%	1100 nM	
COc1cc(/C=C/C(=O)c2ccc(C(=O)/C=C/c3cc(OC)c(OC)c(OC)c3)cc2)cc(OC)c1OC	43%		
O=C(O)c1ccc(/C=C/C(=O)c2ccc(C(=O)/C=C/c3ccc(C(=O)O)cc3)cc2)cc1	2%		
COc1cc(/C=C/C(=O)c2ccc(C(=O)/C=C/c3ccc(O)c(OC)c3)cc2)ccc1O	0%		
O=C(/C=C/c1ccc(/C=C/C(=O)c2ccc3ccccc3c2)cc1)c1ccc2ccccc2c1	45%		
COc1ccc(C(=O)/C=C/c2ccc(/C=C/C(=O)c3ccc(OC)cc3)cc2)cc1	27%		
COc1ccc2[nH]cc(CCNC(=O)c3cc(=O)c4c(OCc5ccc(Br)cc5)cccc4o3)c2c1		94 nM	inhibition (INH) [5]: Active; EC50 [14]: 31 nM
O=C(/C=C/c1ccc2nccnc2c1)c1ccc(C(=O)/C=C/c2ccc3nccnc3c2)cc1	18%		
CN(C)c1ccc(/C=C/C(=O)c2ccc(C(=O)/C=C/c3ccc(N(C)C)cc3)cc2)cc1	34%		
O=C(/C=C/c1ccccc1)c1ccc(C(=O)/C=C/c2ccccc2)cc1	13%		
O=C(/C=C/c1ccc2ccccc2c1)c1ccc(C(=O)/C=C/c2ccc3ccccc3c2)cc1	7%		
COc1cccc(C(=O)/C=C/c2ccc(/C=C/C(=O)c3cccc(OC)c3)cc2)c1	73%	2300 nM	
COc1ccc(OC)c(/C=C/C(=O)c2ccc(C(=O)/C=C/c3cc(OC)ccc3OC)cc2)c1	96%	700 nM	
COc1ccccc1C(=O)/C=C/c1ccc(/C=C/C(=O)c2ccccc2OC)cc1	95%	1100 nM	
COc1cc(OC)c(C(=O)/C=C/c2ccc(/C=C/C(=O)c3cc(OC)c(OC)cc3OC)cc2)cc1OC	41%		
O=C(/C=C/c1ccc(/C=C/C(=O)c2cccc3ccccc23)cc1)c1cccc2ccccc12	23%		
O=C(/C=C/c1ccc(/C=C/C(=O)c2ccccc2)cc1)c1ccccc1	25%		
